This is a sample that favours compounds with a hit; in the whole collection about 3.2% have one here.
SMARCA2 act – SMARCA2 (BRM) function activators, primary screen, cell-based, luminescence, high throughput; MG213 cells, MMTV-luciferase reporter, dexamethasone, overnight; activation, % at 9.1 µM; 370,000 tested, 1% active; in the data active = activation above about 7.8%;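 note: 0% = vehicle wells and 100% = reference activator wells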
DAX1 inh-1 – DAX1 (NR0B1) inhibitors, primary screen, cell-based, HEK293, Gal4-DAX1, luciferase luminescence | inhibition, % at 6.75 µM | 340,000 tested, 0.99% active | HEK293 Gal4-DAX1 luciferase reporter;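 active = inhibition above the mean over all tested compounds plus 3 SD, cut at about 4.2% in these data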;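 note: 0% = DAX1-transfected cells with DMSO and 100% = empty-vector control cells with DMSO; inhibition shows as a rise in luminescence from relieved DAX1 repression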
Target sequence (P51843 207-470 limits assumed): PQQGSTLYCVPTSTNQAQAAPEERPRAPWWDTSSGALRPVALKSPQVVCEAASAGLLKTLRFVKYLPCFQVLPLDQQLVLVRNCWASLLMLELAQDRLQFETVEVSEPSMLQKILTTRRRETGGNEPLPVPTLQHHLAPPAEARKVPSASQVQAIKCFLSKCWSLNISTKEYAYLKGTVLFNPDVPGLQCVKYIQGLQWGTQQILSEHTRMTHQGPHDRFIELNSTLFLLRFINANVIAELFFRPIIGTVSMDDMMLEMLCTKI
NR2E3 ag-1 – NR2E3 agonists in two-hybrid cells, primary screen, cell-based, luminescence, CHO-S, Gal4-NCOR/VP16-NR2E3; Photoreceptor-specific nuclear receptor (Homo sapiens), Q9Y5X4; luciferase; inhibition of corepressor binding, % at 3.98 µM; 360,000 tested, 0.35% active;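 active = inhibition above the mean of all tested compounds plus 3 SD, cut at about 70% in these data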;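 note: 0% = DMSO with NR2E3 transfected cells and 100% = cells lacking NR2E3 construct; higher means lower luciferase signal from less NR2E3 corepressor binding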
NR2E3 ag-2 – inhibitors of NR2E3-RetCOR corepressor binding, primary screen, NR2E3 agonist project, biochemical, TR-FRET, GST-NR2E3, biotin-RetCOR; AID 2300, 2010; 1536-well; 320,000 tested, 0.12% active; inhibition of corepressor binding, % at 4.78 µM;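 active = percent inhibition above the cutoff of mean plus 3 SD of all tested compounds, set per screening campaign, cut at about 20% in these data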;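 note: 0% = DMSO wells and 100% = biotin wells as full block of FRET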
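Material – GST-tagged NR2E3 plus biotinylated RetCOR corepressor · Quantity – NR2E3 fusion 1.35 nM · Times – 5 h incubation at 4 °C · Medium – pH 7.5 Tris-based buffer · Technique – TR-FRET, Eu(K)-anti-GST donor, streptavidin-D2 acceptor, ex 340, em 617/671 nm · Benchmarks – high control biotin, low control 0.6% DMSO · Format – 1536-well plates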
DAX1 inh-2 – DAX1 (NR0B1) inhibitors on StAR promoter, primary screen, cell-based, luminescence, SF-1 (NR5A1), full-length DAX-1. inhibition, % at 6.8 µM. HEK293T StAR-luciferase reporter, SF-1/DAX-1 repression relief. 370,000 tested, 1.1% active. AID 652010, 2013;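 active = inhibition above the mean over all tested compounds plus 3 SD, cut at about 3.6% in these data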;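 note: 0% = DAX-1 cells with DMSO and 100% = cells lacking DAX-1 with DMSO; higher inhibition means more luminescence from relief of DAX-1 repression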
JMJD2C inh – inhibitors of GASC-1 histone demethylase, primary screen, biochemical, fluorescence, DELFIA europium; Lysine-specific demethylase 4C (Homo sapiens), Q9H3R0; GST-JMJD2C(1-420) H3K9me3 demethylation; inhibition, % at 2.35 µM; 330,000 tested, 0.069% active; AID 2099, 2009;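 active = more than half of a compound's replicate wells show inhibition beyond 50%, single wells judged on their own value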;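 note: signal counts dimethyl H3K9 product captured on neutravidin plate; 0% = median of DMSO wells and 100% = 0.3 times that DMSO median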
Target sequence (Q9H3R0 1-420 limits assumed): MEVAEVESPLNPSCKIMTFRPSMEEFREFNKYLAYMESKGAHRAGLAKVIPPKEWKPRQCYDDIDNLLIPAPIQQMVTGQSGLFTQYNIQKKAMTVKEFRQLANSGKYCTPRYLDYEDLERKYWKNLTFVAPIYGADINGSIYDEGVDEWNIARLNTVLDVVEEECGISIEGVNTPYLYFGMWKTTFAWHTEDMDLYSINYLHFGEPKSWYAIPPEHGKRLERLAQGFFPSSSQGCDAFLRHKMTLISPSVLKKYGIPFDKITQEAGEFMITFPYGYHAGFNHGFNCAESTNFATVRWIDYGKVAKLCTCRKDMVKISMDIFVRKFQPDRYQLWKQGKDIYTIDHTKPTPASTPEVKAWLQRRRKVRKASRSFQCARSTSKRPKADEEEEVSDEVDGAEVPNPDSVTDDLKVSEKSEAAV
DAX1 conf – DAX1 (NR0B1) inhibitors relieving SF-1 repression, confirmation, cell-based, luminescence, HEK293T, full-length DAX-1, SF-1 activated StAR promoter; shares compounds with DAX1 inh-2; HEK293T StAR-promoter luciferase reporter, SF-1/DAX-1 repression; inhibition, % at 6.8 µM; AID 652134, 2013; 2,400 tested, 87% active;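 active = inhibition above the average of every tested compound plus 3 SD, cut at about 3.8% in these data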;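 note: 0% = DAX-1 cells with DMSO and 100% = no DAX-1 control cells with DMSO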
SF1 mutant ctr – StAR reporter signal changes without DAX1, counter-screen for DAX1 inhibitor project, cell-based, luminescence, AF-2 mutant SF-1, transactivation. HEK293 StAR-luciferase, SF-1 AF2 mutant. inhibition, % at 6.8 µM. shares compounds with DAX1 inh-2. 2,400 tested, 78% active. AID 652136, 2013;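 active = inhibition above the mean of all tested compounds plus 3 SD, cut at about 3% in these data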;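 note: 0% = DAX-1 transfected cells with DMSO and 100% = cells without DAX-1 with DMSO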
* marks the source's active call; other numbers are inactive results; i = inactive; . = no result shown.

SMILES	SMARCA2 act	DAX1 inh-1	NR2E3 ag-1	NR2E3 ag-2	DAX1 inh-2	JMJD2C inh	DAX1 conf	SF1 mutant ctr
O=C(Nc1nc(-c2ccc3c(c2)OCCO3)cs1)C1CCCC1	-2.7	5.8*	-151.0	0.2	4.7*	9.7	11.5*	3.9*
Cc1nc2ccc(NC(=O)c3cc(Cl)ccc3F)cc2c(=O)[nH]1	7.7	.	.	.	0.6	.	.	.
CCCCC1=CC2=C(c3ccco3)C(=O)C(C)(OC(=O)c3ccc(OC)cc3)C(=O)C2=CN1Cc1ccccc1 (stereo not given)	-0.3	0.1	-16.4	13.9	-0.6	0.4	.	.
O=C(CC(=O)c1ccccn1)c1ccccc1	6.0	3.6	-122.1	.	6.0*	.	8.6*	5.2*
COc1ccccc1C=C1CCc2ccccc2C1=O	5.9	.	-60.6	.	8.6*	.	3.9*	0.7
CC(=Nc1ccccc1)C1=C(O)C(Cc2ccc(F)cc2)NC1=O (stereo not given)	5.3	-0.1	-78.1	.	-4.0	.	.	.
CN1OC[C@@H]2CN[C@H](c3ccc(-c4ccc(C#N)cc4)cc3)C[C@@H]21	3.0	2.7	-61.7	.	5.4*	.	13.6*	8.1*
CC(=O)N1CCc2cc(S(=O)(=O)NCCC(=O)N(C)C3CCCCC3)ccc21	-7.0	.	.	.	-1.2	.	.	.
CC(NC(=S)NC1CCCCC1)c1ccccc1 (stereo not given)	-4.1	-1.9	-15.6	0.1	-1.2	-2.0	.	.
Cn1c(=O)c2cc(S(=O)(=O)N3CCN(CCO)CC3)ccc2n(C)c1=O	-1.7	.	.	.	1.4	.	.	.
O=C(NC1CCCC1)N1CCC(c2nc3ccc(Cl)cc3[nH]2)CC1	-2.3	.	.	.	-0.6	.	.	.
CCc1cc(-c2ccc3c(c2)COc2c4ccccc4nn2-3)on1	2.8	2.1	-163.1	2.5	4.5*	6.5	11.0*	5.1*
Cc1nc2nc(-c3ccc(Cl)cc3)cn2nc1C	5.7	-0.4	-141.5	2.5	6.2*	4.8	9.4*	2.9*
Cc1ccc(/C=N/N=C/c2ccc(C)s2)s1	4.3	2.7	-146.0	-1.9	5.1*	1.8	18.6*	7.7*
CCOC(=O)c1c(C)[nH]c(C(=O)OCc2ccc(F)cc2)c1C	3.2	2.7	-156.8	.	5.7*	-12.7	7.5*	5.8*
Cc1ccc2nc(-c3ccc(NC(=O)CSc4nccc(=O)[nH]4)cc3)sc2c1	1.9	1.7	-48.7	4.4	2.2	-3.7	.	.
C#CCN(C[C@H]1[C@H](OC(=O)Nc2cccs2)[C@H](OC(=O)Nc2cccs2)C[C@H]2C(=O)N(c3ccccc3)C(=O)[C@@H]12)S(=O)(=O)c1ccc(C)cc1	-3.7	0.1	-30.7	.	4.6*	.	-0.4	-0.4
O=C(Cc1ccccc1)N1CCC(Oc2cccnc2)CC1	-1.4	.	.	.	0.6	.	.	.
O=C(c1cccs1)n1ccc2ccc(-c3ccc4ccn(Cc5ccccc5)c4c3)cc21	-3.0	.	.	.	2.2	.	.	.
C[C@@H]1COc2cc(Br)ccc2S(=O)(=O)N1Cc1cn(Cc2ccc(Br)cc2)nn1	-3.4	.	.	.	-0.1	.	.	.
Cc1cccc(C(=O)NC2=NCCS2)c1	3.3	1.6	-106.6	6.6	4.6*	1.9	13.1*	8.1*
COC(=O)[C@]12C[C@H](CC(=O)N3CCSCC3)C(=O)N(CCc3ccc(OC)c(OC)c3)C1=C[C@H](C1CCCC1)O[C@@H]2C	-2.2	.	.	.	-1.6	.	.	.
CN(C)C=NC(=O)c1cc(C(=O)c2ccccc2Cl)c[nH]1	1.9	-0.2	-1.2	6.9	-0.3	-27.1	.	.
COc1ccc2oc(C(=O)NCCc3ccccc3)c(C)c2c1	-1.0	-2.1	-80.2	0.1	5.2*	2.6	7.1*	-0.4
CN(C)S(=O)(=O)c1cccc(C(=O)N/N=C\c2ccccc2[N+](=O)[O-])c1	0.7	.	.	.	6.9*	.	11.6*	9.7*
SMILES	SMARCA2 act	DAX1 inh-1	NR2E3 ag-1	NR2E3 ag-2	DAX1 inh-2	JMJD2C inh	DAX1 conf	SF1 mutant ctr
N=C1N(c2ccccc2)C(=S)C(=Nc2ccccc2)N1c1ccccc1	2.4	2.6	-68.6	.	8.6*	.	-5.0	-2.8
O=C(NNC(=S)NC(=O)c1ccccc1)c1ccc(O)cc1	-0.2	0.4	-3.6	-1.4	-0.2	-2.5	.	.
COCCCNC(=O)c1ccc(Cn2c(=O)c3ccccc3n(Cc3ccc([N+](=O)[O-])cc3)c2=O)cc1	-2.7	.	.	.	-1.1	.	.	.
COc1ccc(N2CCN(C(=O)c3cc4c(s3)CCCCC4)CC2)cc1	-2.0	0.5	23.5	3.5	4.5*	4.0	2.8	1.9
CCC(C)C(=O)OCC1(c2ccc(C)cc2OC(=O)C(C)C)CO1 (stereo not given)	1.8	1.4	-27.4	1.4	0.9	-2.3	.	.
O=C(NC1=NCCS1)c1cc2ccccc2o1	0.5	-1.1	-139.4	-1.5	5.3*	6.8	11.4*	7.2*
O=C(Nc1nnc(C2CC2)s1)c1cncc(Br)c1	3.1	0.7	-95.1	.	4.8*	2.6	5.9*	3.9*
C=CCN(C)CC#CCCCCl	-2.5	.	.	.	2.4	.	.	.
O=C(N/N=C/c1ccccc1[N+](=O)[O-])c1ccc2c(c1)OCCO2	5.0	-5.5	-124.3	3.1	5.6*	-9.5	10.8*	4.8*
Cc1cccc(NCCC(=O)c2ccc([N+](=O)[O-])cc2)c1C	0.0	1.1	2.3	1.5	-0.5	-14.5	.	.
CC(=O)O[C@@H]1CCC[C@@]2(C(=O)N(Cc3ccccc3)c3ccc(-c4c(C)noc4C)cc32)[C@H]1NC(=O)CCc1ccccc1	-3.6	.	.	.	-1.4	.	.	.
CC1(NC(=O)c2ccc(C#Cc3cccc(F)c3)cn2)COC1	-2.9	.	.	.	-1.4	.	.	.
COc1cccc(-c2csc(NC(=O)C3CC3)n2)c1	3.1	1.8	-82.4	2.3	5.2*	2.9	7.0*	5.8*
O=C(NCCc1ccccc1)C1=COCCO1	4.9	1.1	-93.5	0.4	7.8*	i	8.7*	6.5*
CC(C)C[C@@H]1Cc2[nH]c(=S)[nH]c(=O)c2[C@H](C)O1	2.6	.	-1.0	.	5.8*	.	2.9	0.8
C=CCn1c(COc2ccc(Cl)cc2)nnc1SCC(=O)c1ccccc1	-3.9	.	.	.	-0.8	.	.	.
CC(C)=CCC/C(C)=C/CNCC(=O)N1c2ccccc2[C@]2(c3ccccc3)C[C@@H]3C(=O)N(C/C=C(\C)CCC=C(C)C)CC(=O)N3[C@H]12	0.0	.	.	.	-0.5	.	.	.

Screening results: PubChem BioAssay, several laboratories
